In ChEMBL document CHEMBL4425157, “New antibacterial agents: Hybrid bioisoster derivatives as potential E. coli FabH inhibitors” (Bioorg Med Chem Lett, 2016):
Values after ≈ are worked out from the molar mass of the structure shown. Active and inactive are the calls of the source. The calls are words filed in the database; no cut-off is given here.

What was measured:
Escherichia coli = experiment: Antibacterial activity against Escherichia coli ATCC 25922 by broth microdilution method; assay type: functional
How it was run: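 MIC read by broth microdilution, run in duplicate.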

Staphylococcus aureus = experiment: Antibacterial activity against Staphylococcus aureus ATCC 29213 by broth microdilution method; assay type: functional
Vero = experiment: Cytotoxicity against african green monkey Vero cells assessed as reduction in cell viability measured after 72 hrs by MTS assay; assay type: cell-based; settings: Chlorocebus sabaeus
How it was run: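 Vero cells exposed to compounds, with viability read by MTS assay; IC50 derived from the viability data.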

[1] = Growth inhibition of african green monkey Vero cells at highest concentration measured after 72 hrs by MTS assay relative to control; assay type: cell-based; settings: chlorocebus sabaeus, read-out: GI
How it was run: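 Vero cells in MTS viability assay; the value is the percentage growth inhibition at the highest compound concentration tested.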

Candida albicans = experiment: Antifungal activity against Candida albicans ATCC 10231 by broth dilution method; assay type: functional
[2] = Induction of nitrite formation at 100 uM measured after 1 hr in presence of L-cysteine by Griess assay; assay type: functional
How it was run: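 Compound at 100 µM incubated with 5 mM L-cysteine in 50 mM phosphate buffer pH 7.4/methanol (1:1), 1 h at 37 °C; aliquots taken and nitrite quantified by Griess reaction.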

Compound	MIC (Escherichia coli) [µM]	MIC (Staphylococcus aureus) [µM]	IC50 (Vero) [µM]	inhibition at 72 h [1] [%]	MIC (Candida albicans) [µM]	Activity [2]
GENTAMICIN	< 0.02	0.076				
CO[C@H]1/C=C/O[C@@]2(C)Oc3c(C)c(O)c4c(O)c(c(/C=N/N5CCN(C)CC5)c(O)c4c3C2=O)NC(=O)/C(C)=C\C=C\[C@H](C)[C@H](O)[C@@H](C)[C@@H](O)[C@@H](C)[C@H](OC(C)=O)[C@@H]1C [RIFAMPIN]			> 100	44.8		
Cc1ccc(S(=O)(=O)N/N=C/c2no[n+]([O-])c2C)cc1	0.36 (≈ 0.107 µg/mL)	> 100	> 100	8.38	> 100	inactive
C[C@@H]1[C@H](O)[C@@H](C)/C=C/C=C/C=C/C=C/C=C/C=C/C=C/[C@H](O[C@@H]2O[C@H](C)[C@@H](O)[C@H](N)[C@@H]2O)C[C@@H]2O[C@](O)(C[C@@H](O)C[C@@H](O)[C@H](O)CC[C@@H](O)C[C@@H](O)CC(=O)O[C@H]1C)C[C@H](O)[C@H]2C(=O)O [AMPHOTERICIN B]					0.027 (≈ 0.025 µg/mL)	
Cc1c(/C=N/NS(=O)(=O)c2ccc([N+](=O)[O-])cc2)no[n+]1[O-]	> 300	> 100	> 100	0	> 100	inactive
COc1ccc(S(=O)(=O)N/N=C/c2no[n+]([O-])c2C)cc1	77.8 (≈ 24.3 µg/mL)	> 100	> 100	0	> 100	inactive
CC1(C)S[C@@H]2[C@H](NC(=O)[C@H](N)c3ccccc3)C(=O)N2[C@H]1C(=O)O [AMPICILLIN]	9.59 (≈ 3.35 µg/mL)	1.1 (≈ 0.384 µg/mL)				
Cc1c(/C=N/NS(=O)(=O)c2ccccc2)no[n+]1[O-]	10.7 (≈ 3.03 µg/mL)	> 100	> 100	63.4	> 100	inactive
Cc1c(/C=N/NS(=O)(=O)c2ccc(C(C)(C)C)cc2)no[n+]1[O-]	287 (≈ 97.1 µg/mL)	> 100	> 100	74.8	> 100	inactive
